# According to ChEMBL document CHEMBL1138657 (2004):
# Experiments:
# Candida albicans [1] = experiment: Antifungal activity to cause 99% reduction of surviving cells range is equal to 2-32; type: functional, Fungi
# Candida parapsilosis [2] = experiment: Minimum inhibitory concentration to inhibit Candida parapsilosis ATCC 22019; type: functional, Fungi; details: Lodderomyces parapsilosis
# In short: (§1)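 Broth microdilution per NCCLS document against 20 C. albicans strains. […] MIC is reported in µg/mL as the arithmetic mean ± SD. MIC50 and MIC90 are the MICs at which 50% and 90% of isolates are inhibited. C. parapsilosis ATCC22019 was run as the QC strain.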
# Candida albicans [3] = experiment: Antifungal activity to cause 99% reduction of surviving cells in 50% isolates; type: functional, Fungi
# Candida albicans [4] = experiment: Minimum inhibitory concentration to inhibit 50% of the isolates; type: functional, Fungi; in short: as §1
# Candida parapsilosis [5] = experiment: Antifungal activity to inhibit Candida parapsilosis ATCC 22019; type: functional, Fungi; details: Lodderomyces parapsilosis
# K562 = experiment: Cytotoxicity to reduce chronic myeloid leukemia K 562 cells; type: functional; details: Homo sapiens
# In short: (§2)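 CC50 is the concentration in µM that reduces viability of human histiocytic lymphoma U937 or chronic myeloid leukemia K562 cells by 50%.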
# Candida albicans [6] = experiment: Minimum inhibitory concentration to inhibit 90% of the isolates; type: functional, Fungi; in short: as §1
# U-937 = experiment: Cytotoxicity to reduce human histolytic lymphoma U937 cells; type: functional; in short: as §2
# Candida albicans [7] = experiment: Minimum inhibitory concentration to inhibit Candida albicans strain range is equal to 1-8; type: functional, Fungi; in short: as §1
# Candida albicans [8] = experiment: Antifungal activity to cause 99% reduction of surviving cells in 90% isolates; type: functional, Fungi
# Candida albicans [9] = experiment: Antifungal activity to cause 99% reduction of surviving cells range is equal to 4-16; type: functional, Fungi
# Candida albicans [10] = experiment: Minimum inhibitory concentration to inhibit Candida albicans strain range is equal to 16-128; type: functional, Fungi; in short: as §1
# Candida albicans [11] = experiment: Antifungal activity to cause 99% reduction of surviving cells range is equal to 32-128; type: functional, Fungi
# Candida albicans [12] = experiment: Minimum inhibitory concentration to inhibit 50% of the isolates
# Candida albicans [13] = experiment: Minimum inhibitory concentration to inhibit Candida Albicans strain range is equal to 4-64; type: functional, Fungi; in short: as §1
# Candida albicans [14] = experiment: Antifungal activity to cause 99% reduction of surviving cells range is equal to 1-8; type: functional, Fungi
# Candida albicans [15] = experiment: Minimum inhibitory concentration to inhibit Candida albicans strain range is equal to 0.5-4; type: functional, Fungi; in short: as §1
# Candida albicans [16] = experiment: Antifungal activity to cause 99% reduction of surviving cells range is equal to 2-16; type: functional, Fungi
# Candida albicans [17] = experiment: Minimum inhibitory concentration to inhibit Candida albicans strain range is equal to 1-4; type: functional, Fungi; in short: as §1
# Candida albicans [18] = experiment: Antifungal activity to cause 99% reduction of surviving cells range is equal to 8-16; type: functional, Fungi
# Candida albicans [19] = experiment: Antifungal activity to cause 99% reduction of surviving cells range is equal to 16-128; type: functional, Fungi
# Candida albicans [20] = experiment: Minimum inhibitory concentration to inhibit Candida albicans strain range is equal to 8-64; type: functional, Fungi; in short: as §1
# Candida albicans [21] = experiment: Antifungal activity to cause 99% reduction of surviving cells range is equal to 8-32; type: functional, Fungi
# Candida albicans [22] = experiment: Minimum inhibitory concentration to inhibit Candida albicans strain range is equal to 2-8; type: functional, Fungi; in short: as §1
# Candida albicans [23] = experiment: Minimum inhibitory concentration to inhibit Candida albicans strain range is equal to 0.125-64; type: functional, Fungi
# Candida albicans [24] = experiment: Antifungal activity to cause 99% reduction of surviving cells; type: functional, Fungi
# Candida albicans [25] = experiment: Antifungal activity to cause 99% reduction of surviving cells range is equal to 64-128; type: functional, Fungi
# Candida albicans [26] = experiment: Minimum inhibitory concentration to inhibit Candida albicans strain range is equal to 32-128; type: functional, Fungi
# Candida albicans [27] = experiment: Minimum inhibitory concentration to inhibit Candida albicans strain range is equal to 2-16; type: functional, Fungi
# Candida albicans [28] = experiment: Antifungal activity to cause 99% reduction of surviving cells range is equal to 4-32; type: functional, Fungi
SMILES,MIC (Candida parapsilosis [2]) [µg/mL],MFC50 (Candida albicans [3]) [µg/mL],MIC50 (Candida albicans [4]) [µg/mL],MFC (Candida parapsilosis [5]) [µg/mL],CC50 (K562) [µM],MIC90 (Candida albicans [6]) [µg/mL],CC50 (U-937) [µM],MFC90 (Candida albicans [8]) [µg/mL],also measured
Clc1ccc(OC(CCn2ccnc2)c2ccccc2)cc1 (stereo unspecified),4,4,2,32,221,4,84.9,16,MFC (Candida albicans [1]): < 32 µg/mL; MIC (Candida albicans [7]): < 8 µg/mL
Clc1ccc(OC(CCn2ccnc2)c2ccccc2)c(Cl)c1 (stereo unspecified),2,8,4,8,96.7,8,56.5,8,MFC (Candida albicans [9]): < 16 µg/mL; MIC (Candida albicans [7]): < 8 µg/mL
FC(F)(F)c1ccc(OC(CCn2ccnc2)c2ccccc2)cc1 (stereo unspecified),4,64,64,16,71,128,86,128,MIC (Candida albicans [10]): < 128 µg/mL; MFC (Candida albicans [11]): < 128 µg/mL
Fc1ccc(OC(CCn2ccnc2)c2ccccc2)c(F)c1 (stereo unspecified),8,64,–,32,298,64,219,128,MIC50 (Candida albicans [12]): 32 µg/mL; MFC (Candida albicans [11]): < 128 µg/mL; MIC (Candida albicans [13]): < 64 µg/mL
Clc1ccc(C(CCn2ccnc2)Oc2ccc(Cl)cc2Cl)cc1 (stereo unspecified),0.5,4,2,8,54,4,61,4,MFC (Candida albicans [14]): < 8 µg/mL; MIC (Candida albicans [15]): < 4 µg/mL
Fc1ccc(C(CCn2ccnc2)Oc2ccc(Cl)cc2Cl)cc1 (stereo unspecified),0.5,8,2,4,33.5,4,43.3,8,MFC (Candida albicans [16]): < 16 µg/mL; MIC (Candida albicans [15]): < 4 µg/mL
Cc1ccc(C(CCn2ccnc2)Oc2ccc(Cl)cc2Cl)cc1 (stereo unspecified),1,4,2,4,31.4,8,40,16,MIC (Candida albicans [17]): < 4 µg/mL; MFC (Candida albicans [16]): < 16 µg/mL
Cc1ccc(OC(CCn2ccnc2)c2ccccc2)cc1 (stereo unspecified),2,16,8,16,95.9,16,141,16,MIC (Candida albicans [10]): 16 µg/mL; MFC (Candida albicans [18]): < 16 µg/mL
O=[N+]([O-])c1ccc(OC(CCn2ccnc2)c2ccccc2)cc1 (stereo unspecified),–,32,32,32,102,32,97.2,>128,MFC (Candida albicans [19]): < 128 µg/mL; MIC (Candida albicans [20]): < 64 µg/mL; MIC (Candida parapsilosis [5]): 4 µg/mL
Clc1ccc(COC(Cn2ccnc2)c2ccc(Cl)cc2Cl)cc1 (stereo unspecified) [ECONAZOLE],2,16,4,2,54.7,8,60,32,MFC (Candida albicans [21]): < 32 µg/mL; MIC (Candida albicans [22]): < 8 µg/mL
OC(Cn1cncn1)(Cn1cncn1)c1ccc(F)cc1F [FLUCONAZOLE],0.5,–,2,8,385,64,316,–,MIC (Candida albicans [23]): < 64 µg/mL; MFC (Candida albicans [24]): > 64 µg/mL
CNCCC(Oc1ccc(C(F)(F)F)cc1)c1ccccc1 (stereo unspecified) [FLUOXETINE],8,–,64,64,25,128,33.3,–,MFC (Candida albicans [25]): < 128 µg/mL; MIC (Candida albicans [26]): < 128 µg/mL
CC(=O)N1CCN(c2ccc(OC[C@H]3CO[C@](Cn4ccnc4)(c4ccc(Cl)cc4Cl)O3)cc2)CC1 [KETOCONAZOLE],0.06,16,4,0.5,61.7,8,70,32,MFC (Candida albicans [21]): < 32 µg/mL; MIC (Candida albicans [27]): < 16 µg/mL
Clc1ccc(COC(Cn2ccnc2)c2ccc(Cl)cc2Cl)c(Cl)c1 (stereo unspecified) [MICONAZOLE],1,8,4,0.5,39.3,4,40,16,MFC (Candida albicans [28]): < 32 µg/mL; MIC (Candida albicans [7]): < 8 µg/mL
